In PMC4530630 (Molecular cell, 2015):

How the values were obtained:
[1] = tested on: A549 human lung cancer cells; assay: PE-AnnexinV FACS apoptosis in A549 cells; type: cell-based
Outline: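 A549 human lung cancer cells received AZD8055 (1 μM) or DMSO together with increasing doses of test compound for 72 hours. Cells were then collected, stained with PE-AnnexinV and quantified by FACS. Read-out was the percentage of AnnexinV-positive cells, taken as cells actively undergoing apoptosis.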

[2] = tested on: PC3 human prostate cells stably expressing GFP-LC3; assay: GFP-LC3 puncta high-throughput microscopy in PC3 cells; type: cell-based; conditions: 1 μM for 4 hours, control siRNA cells
Outline: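 GFP-LC3 PC3 cells were used for a focused RNAi screen of kinases. 48 hours after siRNA transfection, cells received 1 μM of the catalytic mTOR inhibitors AZD8055 or INK128 for 4 hours. GFP-LC3 puncta were then imaged, with nuclei counterstained by DAPI. Results were reported as mean puncta number with standard deviation for each siRNA and drug treatment.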

[3] = tested on: panel of 456 purified human kinases; assay: DiscoveRx KINOMEscan competition-binding assay; conditions: tested at 10 μM
A549 cells = assay: Cyto-ID autophagy dye imaging in A549 cells; type: cell-based, human; conditions: 5 μM 6965 for 2 hours, then 4 μM AZD8055 for 24 hours
Outline: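 A549 cells were pretreated with or without test compound (5 μM) for 2 hours, then exposed to the catalytic mTOR inhibitor AZD8055 (4 μM) for 24 hours. Autophagic vacuoles were stained with the Cyto-ID autophagy detection kit and nuclei with DAPI. Read-out was immunofluorescence imaging.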

[4] = tested on: endogenous FAK, AMPK, mTOR, Akt, or Erk signaling; assay: immunoblot of endogenous growth pathway signaling in wild-type MEFs; type: cell-based, mouse; conditions: 10 μM
Outline: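 Wild-type and Ulk1/Ulk2 double-knockout MEFs were given fresh DMEM with 10% FBS containing 1 μM INK128, 1 μM AZD8055 or DMSO, or EBSS starvation medium, with or without 10 μM test compound. Endogenous signaling was assessed by immunoblotting. Endogenous ULK1 activity was monitored with a phospho-specific antibody to Atg13 Ser318.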

Row | number of kinases inhibited >95% [3] | Structure (SMILES) | apoptotic (AnnexinV-positive) cells ([1]; AZD8055 (1 μM) alone, 72 hours) [%] | induction in GFP-LC3 puncta formation [2] [fold] | apoptotic (AnnexinV-positive) cells ([1]; 5 μM 6965 in the absence of AZD8055, 72 hours) [%] | effect on AZD8055-induced autophagy (Cyto-ID dye accumulation) (A549 cells) | effect on endogenous FAK, AMPK, mTOR, Akt, or Erk signaling [4]
1 | – | COc1ccc(-c2ccc3c(N4CCOC[C@@H]4C)nc(N4CCOC[C@@H]4C)nc3n2)cc1CO [AZD8055, reference compound] | 7 | 2 | – | – | –
2 | – | CC(C)n1nc(-c2ccc3oc(N)nc3c2)c2c(N)ncnc21 [INK128] | – | 2 | – | – | –
3 | 10 out of 456 | CNC(=O)c1ccccc1Oc1nc(Nc2cc(OC)c(OC)c(OC)c2)ncc1Br [SBI-0206965] | – | – | 10 | strongly suppressed | did not impair
